Several values for one entry are separate records, joined by “and”; a condition that tells them apart may be missing. Equal entries are not always repeated. Where two headings read alike, the source gives them in different places. Blank lines part the entries; values can stand above or below the molecule they belong to.
Assays:
SD rats = assay: Transection tail bleeding time; format: in vivo, rat
Outline: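 Male SD rats were dosed orally with test compound, either once or twice daily for 2 weeks; clopidogrel 8 mg·kg−1 was given on the same regimens. One hour after dosing, under urethane (1.25 g·kg−1 i.p.), tails were transected 3 mm from the tip and blotted every 30 s until bleeding stopped, with a 30 min cut‑off. n = 6 (single) or 5 (multiple) per group.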

human platelets (PRP) [1] = assay: Shear stress-induced platelet aggregation; format: cell-based
human platelets (PRP) [2] = assay: Agonist-induced platelet aggregation in human PRP; format: cell-based; conditions: for IC50: Homo sapiens, Platelet
Outline: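 Human blood was anticoagulated with 3.2% citrate (1:9) and spun at 150 g for 15 min to give PRP, adjusted to 3 × 10^8 platelets/ml with PPP. PRP was incubated with test compound for 30 min at 37°C, then stimulated for 6 min with thrombin (0.6–0.8 U·ml−1), collagen (2–4 μg·ml−1), ADP (5–10 μM) or ristocetin (1.0–1.25 mg·ml−1). Aggregation was read by light transmission, with PPP as 100%.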

washed human platelets = assay: SIPA in washed human platelets; format: cell-based; conditions: 30 min incubation, n = 6
Outline: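 Human washed platelets (3 × 10^8/ml in Tyrode's pH 7.4, 2 mM CaCl2) were preincubated with test compound for 30 min, and 10 μg·ml−1 vWF was added. They were then sheared in a cone-plate viscometer at 10,800 s−1 for 10 min at 37°C and fixed with 0.5% glutaraldehyde. Aggregation was scored from single-cell counts by light microscopy and […]. n = 6, mean ± SEM.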

[3] = tested on: platelets in human whole blood; assay: Thrombus formation under flow conditions, collagen-coated flow chamber; format: cell-based; conditions: shear rate 1,500 s^−1, concentration-dependent, n = 5
Outline: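 Flow chambers were coated with 100 μg·ml−1 equine type I collagen for 60 min at room temperature, washed with PBS and blocked with 1% BSA for 60 min. Whole blood loaded with 5 μM calcein‑green AM was incubated with test compound for 30 min. It was perfused at 1,500 s−1 for 5 min, imaged by confocal microscopy, and reported as % coverage area, n = 5.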

washed platelets [4] = assay: Intracellular calcium level under high shear stress; format: cell-based, human; conditions: washed platelets, 10,800 s^−1, concentration-dependent
platelets [5] = assay: 5-HT release under high shear stress; format: cell-based, human
Outline: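 Platelets were treated with a range of test compound concentrations for 30 min and exposed to high shear stress. Supernatants were collected by centrifugation at 12,000 g for 5 min at 4°C, and 5‑HT was measured by ELISA. Samples were run in duplicate, n = 5 per group. Values are expressed relative to matched vehicle and normalised to unsheared samples.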

washed platelets [6] = assay: P-selectin expression under high shear stress; format: cell-based, human
Outline: (§1)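 Human washed platelets (acid–citrate–dextrose with 1 μM PGE1, washed in Tyrode's pH 7.4, 3 × 10^8/ml, 2 mM CaCl2) were incubated with a range of test compound concentrations, then sheared at 10,800 s−1 for 10 min in a cone-plate viscometer. Cells were labelled with anti-CD42b-PE plus anti-CD62P-FITC, PAC-1-FITC or Alexa Fluor 488-fibrinogen for 20 min in the dark and read by flow cytometry (10,000 events). Values are relative to vehicle and normalised to unsheared samples, mean ± SEM. n = 6 for P-selectin and PAC-1, n = 5 for fibrinogen.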

GP IIb/IIIa = GP IIb/IIIa activation under high shear stress; format: cell-based, human
Outline: as §1

washed platelets [7] = assay: Fibrinogen binding under high shear stress; format: cell-based, human
Outline: as §1

platelets [8] = assay: Platelet cytotoxicity, LDH leakage; format: cell-based, human; conditions: concentrations up to 1,000 μM
Outline: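 Platelets were incubated with test compound and centrifuged. Supernatant was added to Tris‑EDTA NADH buffer (56 mM Tris, 5.6 mM EDTA, 0.17 mM β‑NADH, pH 7.4) and preincubated for 10 min at 37°C, then 14‑mM pyruvate solution was added. LDH was read as the fall in A339, expressed as % of total activity in a 0.3% Triton X‑100 lysate. Samples were run in duplicate, with five repeats.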

vWF–GP Ib interaction = vWF–GP Ib interaction (Homo sapiens, UniProt P04275); assay: vWF binding to platelets under high shear stress; format: cell-based
Outline: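 Platelets were treated with test compound, exposed to shear stress, and diluted in Tyrode's buffer. They were stained with anti‑vWF‑FITC and anti‑CD42b‑PE for 20 min in the dark, and 10,000 events were analysed by flow cytometry. For GP IIb/IIIa blockade, platelets were preincubated with 2 mM Arg‑Gly‑Asp. Values are expressed relative to vehicle and normalised to unsheared samples, n = 5.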

human purified vWF = assay: Platelet adhesion to vWF-coated flow chamber under high shear stress; format: cell-based; conditions: flow chamber coated with 50 μg·ml^−1 vWF
[9] = Pharmacokinetic experiments in rats; format: in vivo; conditions: Sprague-Dawley, rat, plasma; for Tmax: SD rats, p.o. 25 mg·kg^−1
rat platelets (PRP) [10] = assay: SIPA in rat PRP in vitro; format: cell-based; conditions: n = 8
rat platelets (PRP) [11] = assay: Ex vivo determination of SIPA inhibition after oral dosing; format: in vivo; conditions: rats, 5, 10 and 25 mg·kg^−1 p.o., 1 hr
Outline: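 Male SD rats (280–320 g) were gavaged with test compound in 5% DMSO/10% Tween 80 in water at 5 ml·kg−1. After 1 hr, aortic blood was drawn under urethane (1.25 g·kg−1 i.p.) into 3.8% citrate (1:9), and PRP was prepared. PRP was sheared at 10,800 s−1 in a cone‑plate viscometer, fixed with glutaraldehyde, and aggregation was scored by microscopic single‑cell count. n = 6 rats per group.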

[12] = tested on: carotid artery thrombosis in SD rats; assay: FeCl3-induced arterial thrombosis model; format: in vivo, rat
[13] = Ex vivo prothrombin time and activated partial thromboplastin time; conditions: rats, therapeutic dose range p.o., 1 hr

Sequence of vWF–GP Ib interaction (P04275 764-2813 limits assumed): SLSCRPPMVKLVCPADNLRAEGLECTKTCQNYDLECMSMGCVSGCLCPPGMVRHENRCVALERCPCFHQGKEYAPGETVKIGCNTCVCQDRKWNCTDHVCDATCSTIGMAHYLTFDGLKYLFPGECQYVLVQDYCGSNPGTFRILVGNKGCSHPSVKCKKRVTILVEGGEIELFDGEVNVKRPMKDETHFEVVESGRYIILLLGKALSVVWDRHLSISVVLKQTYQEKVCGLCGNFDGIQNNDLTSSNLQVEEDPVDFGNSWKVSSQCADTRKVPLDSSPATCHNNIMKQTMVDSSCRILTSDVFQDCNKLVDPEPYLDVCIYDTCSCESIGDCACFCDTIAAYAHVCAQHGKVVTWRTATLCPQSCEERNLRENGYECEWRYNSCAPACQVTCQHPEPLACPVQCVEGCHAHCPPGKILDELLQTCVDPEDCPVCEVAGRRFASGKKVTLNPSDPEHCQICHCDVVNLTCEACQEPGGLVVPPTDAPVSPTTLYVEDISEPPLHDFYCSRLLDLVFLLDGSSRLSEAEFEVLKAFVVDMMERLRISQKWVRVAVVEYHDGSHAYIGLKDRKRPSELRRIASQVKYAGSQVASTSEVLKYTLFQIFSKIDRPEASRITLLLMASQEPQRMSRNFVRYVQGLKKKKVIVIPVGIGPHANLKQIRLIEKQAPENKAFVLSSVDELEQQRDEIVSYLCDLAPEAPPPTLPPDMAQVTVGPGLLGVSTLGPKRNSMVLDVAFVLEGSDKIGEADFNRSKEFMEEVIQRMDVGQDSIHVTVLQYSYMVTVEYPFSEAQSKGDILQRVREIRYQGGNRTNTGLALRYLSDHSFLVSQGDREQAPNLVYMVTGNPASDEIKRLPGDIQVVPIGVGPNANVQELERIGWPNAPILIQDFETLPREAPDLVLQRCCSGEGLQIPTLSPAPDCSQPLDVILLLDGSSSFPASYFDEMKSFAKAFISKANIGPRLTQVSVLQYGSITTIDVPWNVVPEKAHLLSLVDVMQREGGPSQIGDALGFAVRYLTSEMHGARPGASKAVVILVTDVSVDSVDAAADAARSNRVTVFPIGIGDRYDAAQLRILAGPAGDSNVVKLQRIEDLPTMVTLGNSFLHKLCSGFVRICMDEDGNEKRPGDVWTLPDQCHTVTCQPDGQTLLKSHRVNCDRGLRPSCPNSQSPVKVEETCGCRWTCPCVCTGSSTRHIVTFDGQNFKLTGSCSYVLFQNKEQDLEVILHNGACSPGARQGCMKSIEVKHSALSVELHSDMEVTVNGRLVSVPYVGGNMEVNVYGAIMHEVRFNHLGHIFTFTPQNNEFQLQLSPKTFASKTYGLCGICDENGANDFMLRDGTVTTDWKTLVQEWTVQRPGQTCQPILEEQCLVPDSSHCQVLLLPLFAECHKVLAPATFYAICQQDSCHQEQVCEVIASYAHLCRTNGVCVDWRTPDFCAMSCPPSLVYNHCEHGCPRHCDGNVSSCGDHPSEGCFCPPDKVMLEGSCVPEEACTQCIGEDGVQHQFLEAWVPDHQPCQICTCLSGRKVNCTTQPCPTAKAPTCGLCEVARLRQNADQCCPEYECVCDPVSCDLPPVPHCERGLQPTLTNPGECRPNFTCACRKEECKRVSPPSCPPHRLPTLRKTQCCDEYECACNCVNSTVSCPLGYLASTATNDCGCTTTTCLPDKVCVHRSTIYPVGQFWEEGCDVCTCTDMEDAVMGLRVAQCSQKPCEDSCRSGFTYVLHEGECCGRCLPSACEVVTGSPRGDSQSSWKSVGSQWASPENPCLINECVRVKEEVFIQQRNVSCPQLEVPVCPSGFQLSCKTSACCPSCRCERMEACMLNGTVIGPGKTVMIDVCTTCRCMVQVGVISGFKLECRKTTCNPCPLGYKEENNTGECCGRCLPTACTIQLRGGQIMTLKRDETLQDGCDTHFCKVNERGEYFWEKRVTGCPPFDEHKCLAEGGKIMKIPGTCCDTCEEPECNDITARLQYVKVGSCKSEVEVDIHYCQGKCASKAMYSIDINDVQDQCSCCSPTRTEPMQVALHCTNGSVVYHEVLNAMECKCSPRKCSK

Tail bleeding time (bleeding risk) (SD rats; 8 mg·kg^−1): clearly increased
SMILES: COC(=O)[C@H](c1ccccc1Cl)N1CCc2sccc2C1 [clopidogrel, reference compound]

IC50 (human platelets (PRP) [2]; read-out: IC50 (μM), platelet activator ADP): > 250 µM
IC50 (human platelets (PRP) [2]; read-out: IC50 (μM), platelet activator collagen): > 250 µM
IC50 (human platelets (PRP) [2]; read-out: IC50 (μM), platelet activator thrombin): > 250 µM
Binding of vWF to platelets under high shear with GP IIb/IIIa blocked (vWF–GP Ib interaction; GP IIb/IIIa blocked by Arg-Gly-Asp 2 mM): maintained
Binding of vWF to platelets under high shear (vWF–GP Ib interaction; GP IIb/IIIa free, concentration-dependent): markedly blocked
AUC(0-inf) ([9]; iv, 10 mg/kg): 3250 ng·h/mL
Vd ([9]; iv, 10 mg/kg): 5.3 ± 1.1 L/kg
clearance ([9]; iv, 10 mg/kg): 51.7 mL/min/kg
half-life ([9]; iv, 10 mg/kg): 2.4 ± 0.5 h
bioavailability ([9]; oral, 25 mg·kg^−1): 55.3 ± 16.7%
AUC(0-inf) ([9]; po, 25 mg/kg): 4490 ng·h/mL
Cmax ([9]; po, 25 mg/kg): 2370 ng/mL
half-life ([9]; po, 25 mg/kg): 3.6 ± 1.4 h
Tmax ([9]; po, 25 mg/kg, tmax (hr)): 7.2 ± 6 min
Tmax ([9]; po, 25 mg/kg, tmax): ~7 min
concentration at 3 min ([9]; po, 25 mg·kg^−1): 2290 ng/mL
concentration at 15 min ([9]; po, 25 mg·kg^−1): 1750 ng/mL and 6 µM
concentration at 30 min ([9]; po, 25 mg·kg^−1): 1060 ng/mL and 3.7 µM
concentration at 1 hr ([9]; po, 25 mg·kg^−1): 2.2 µM and 586 ng/mL
concentration at 4 hr ([9]; po, 25 mg·kg^−1): 1.3 µM and 366 ng/mL
concentration at 8 hr ([9]; po, 25 mg·kg^−1): 700 nM and 198 ng/mL
Tail bleeding time, single dose (SD rats; single oral dose up to 100 mg·kg^−1): did not prolong bleeding time
Blood clotting time (prothrombin time and activated partial thromboplastin time) [13]: did not prolong blood clotting time
SMILES: CCc1occc(=O)c1OC(=O)c1ccc(O)c(OC)c1 [SP‐8008, benzoic acid, 4‐hydroxy‐3‐methoxy‐, 2‐ethyl‐4‐oxo‐4H‐pyran‐3‐yl ester]
inhibition at 25 µM (human platelets (PRP) [1]; Homo sapiens, Platelet, read-out: In vitro SIPA inhibition (%)): 84 ± 16%
Effect on SIPA in human PRP (human platelets (PRP) [1]; concentration-dependent, 30 min incubation, n = 8): significantly inhibited
Selectivity for SIPA over thrombin, collagen, ADP (human platelets (PRP) [1]; ratio of IC50 values): over 150 fold
Ristocetin-induced platelet aggregation (human platelets (PRP) [2]; human PRP, ristocetin): attenuated
Effect on SIPA in washed human platelets (washed human platelets): suppressed
Size and number of platelet aggregates in collagen-coated flow chamber [3]: significantly reduced
Effect on shear stress-induced intracellular calcium elevation (washed platelets [4]): decreased the elevation of intracellular calcium
Effect on shear stress-induced 5-HT release (dense granule secretion) (platelets [5]): significant reduction
Effect on shear stress-induced P-selectin expression (α-granule secretion) (washed platelets [6]): significant reduction
Effect on shear stress-induced GP IIb/IIIa activation (GP IIb/IIIa): significantly blocked
Effect on shear stress-induced fibrinogen binding (washed platelets [7]): significantly blocked
LDH leakage from platelets (platelets [8]): did not increase LDH leakage
Adhesion of platelets to vWF-coated surfaces (human purified vWF): significantly inhibited
Effect on SIPA in rat platelets in vitro (rat platelets (PRP) [10]): significantly inhibited
Ex vivo effect on SIPA after oral administration (rat platelets (PRP) [11]): dose‐dependent inhibitory effects
Potency against arterial thrombosis after intravenous administration ([12]; intravenous administration, data not shown): strong inhibitory potency
Inhibition of arterial thrombosis compared with clopidogrel (8 mg·kg^−1) ([12]; rats, 25 mg·kg^−1 p.o., single treatment): close to that provided by clopidogrel
Time to occlusion, single treatment ([12]; rats, 10 or 25 mg·kg^−1 p.o., FeCl3): significantly prolong
Antithrombotic effects, multiple treatments ([12]; rats, oral twice daily for 5 days (2 weeks elsewhere in the source)): further confirmed

— article PMC7024737 (British Journal of Pharmacology, 2020)
